In PMC4133170 (Biochimica et biophysica acta, 2014):

Legend:
hCMEC/D3 cells = test: MTT cytotoxicity assay; format: cell-based, human
LRP1 [1] = test: Western blot of LRP1 expression in hCMEC/D3 cells; format: cell-based, human; settings: 24 h, 100 nM monomeric Aβ40 or 50 nM Aβ42 oligomers, n = 3
Method in brief: (§1)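 hCMEC/D3 cells (1 × 10⁶ per 100 mm dish) grown to 70% confluence, then given 24 h of control media, 100 nM Aβ40 monomer, 50 nM Aβ42 oligomer or both. Lysed in RIPA with protease inhibitors; 25 μg protein on 8% Bis-Tris/MOPS gel, nitrocellulose, 2% BSA block. Overnight primary: LRP1 1:1500, RAGE 1:200, GAPDH 1:3000. HRP secondary 1:5000; bands quantified; three independent blots.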

RAGE = test: Western blot of RAGE expression in hCMEC/D3 cells; format: cell-based, human; settings: 24 h, 100 nM monomeric Aβ40 or 50 nM Aβ42 oligomers, n = 3
Method in brief: as §1

LRP1 [2] = settings: in vivo administration of 100 μg over 26 h, FVB wild type mice; cited from earlier work

| Substance | decrease in viability of hCMEC/D3 (MTT) (hCMEC/D3 cells; 24 h treatment with 250 nM Aβ40 monomer, mean of n = 3 independent experiments) | MTT assay result versus control (hCMEC/D3 cells; 24 h treatment, Aβ40 monomers at 50 and 100 nM, n = 3) | reduction of LRP1 expression (LRP1 [1]) | alteration in RAGE protein expression (RAGE) | LRP1 expression in brain tissue (LRP1 [2]) |
| --- | --- | --- | --- | --- | --- |
| Aβ40 monomer: synthetic Aβ40 peptide (AnaSpec), HFIP film dissolved in media and used immediately | 14–17% | comparable to control treated cells | not observed | did not show any significant alterations | – |
| Aβ42 monomers: human sequence Aβ42 monomers administered in vivo in a cited study | – | – | – | – | significant reduction in LRP1 expression |
